# ChEMBL document CHEMBL1152835, “Synthesis and QSAR modeling of 2-acetyl-2-ethoxycarbonyl-1-[4(4'-arylazo)-phenyl]-N,N-dimethylaminophenyl aziridines as potential antibacterial agents” (2009)
# What was measured:
# Format in all cases: functional
# [1] = test system: Brevundimonas diminuta; experiment: Antibacterial activities against Pseudomonas diminuta MTCC 3361 after 16 to 24 hrs by twofold serial dilution method
# How it was run: (§1)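 Agar twofold serial dilution; compounds from DMF stock. Inoculum about 10⁷ CFU/ml taken from log-phase broth culture. Plates in triplicate, incubated at 37 °C for 16–24 h. Azinomycin run under the same conditions as control drug. MIC = lowest concentration giving no visible growth.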
# [2] = test system: Staphylococcus aureus; experiment: Antibacterial activities against Staphylococcus aureus ATCC 2943 after 16 to 24 hrs by twofold serial dilution method; how it was run: as §1
# [3] = test system: Escherichia coli; experiment: Antibacterial activities against Escherichia coli ATCC 13067 after 16 to 24 hrs by twofold serial dilution method; how it was run: as §1
# [4] = test system: Bacillus subtilis; experiment: Antibacterial activities against Bacillus subtilis ATCC 6633 after 16 to 24 hrs by twofold serial dilution method; conditions: for MIC: Bacillus subtilis, ATCC 6633; how it was run: as §1
Compound,-logMIC [1],-logMIC [2],-logMIC [3],-logMIC [4],MIC [4]
CCOC(=O)C1(C(C)=O)C(c2ccc(N(C)C)cc2)N1c1ccc(/N=N/c2ccc(C)cc2)cc1 (stereo not drawn),4.591,,,,
CCOC(=O)C1(C(C)=O)C(c2ccc(N(C)C)cc2)N1c1ccc(/N=N/c2ccc(O)cc2)cc1 (stereo not drawn),4.183,4.13,4.094,4.212,0.0614 ng/mL
CCOC(=O)C1(C(C)=O)C(c2ccc(N(C)C)cc2)N1c1ccc(/N=N/c2cccc([N+](=O)[O-])c2)cc1 (stereo not drawn),4.586,4.469,4.399,4.658,0.022 ng/mL
CCOC(=O)C1(C(C)=O)C(c2ccc(N(C)C)cc2)N1c1ccc(/N=N/c2cccc(Cl)c2)cc1 (stereo not drawn),4.412,4.329,4.276,4.46,0.0347 ng/mL
CCOC(=O)C1(C(C)=O)C(c2ccc(N(C)C)cc2)N1c1ccc(/N=N/c2ccc(Cl)cc2)cc1 (stereo not drawn),4.348,4.276,4.228,4.39,0.0407 ng/mL
CCOC(=O)C1(C(C)=O)C(c2ccc(N(C)C)cc2)N1c1ccc(/N=N/c2cccc(C)c2)cc1 (stereo not drawn),4.371,4.292,4.241,4.442,0.0361 ng/mL
CCOC(=O)C1(C(C)=O)C(c2ccc(N(C)C)cc2)N1c1ccc(/N=N/c2cccc(C(=O)O)c2)cc1 (stereo not drawn),4.495,4.398,4.337,4.553,0.028 ng/mL
CCOC(=O)C1(C(C)=O)C(c2ccc(N(C)C)cc2)N1c1ccc(/N=N/c2ccc([N+](=O)[O-])cc2)cc1 (stereo not drawn),4.524,4.445,4.378,4.586,0.0259 ng/mL
CCOC(=O)C1(C(C)=O)C(c2ccc(N(C)C)cc2)N1c1ccc(/N=N/c2cccc(Br)c2)cc1 (stereo not drawn),4.378,,,,
CCOC(=O)C1(C(C)=O)C(c2ccc(N(C)C)cc2)N1c1ccc(/N=N/c2ccccc2OC)cc1 (stereo not drawn),4.421,,,,
CCOC(=O)C1(C(C)=O)C(c2ccc(N(C)C)cc2)N1c1ccc(/N=N/c2ccccc2)cc1 (stereo not drawn),4.128,4.079,4.046,4.154,0.0701 ng/mL
CCOC(=O)C1(C(C)=O)C(c2ccc(N(C)C)cc2)N1c1ccc(/N=N/c2cccc(O)c2)cc1 (stereo not drawn),4.212,4.155,4.118,4.243,0.0571 ng/mL
CCOC(=O)C1(C(C)=O)C(c2ccc(N(C)C)cc2)N1c1ccc(/N=N/c2ccc(C(=O)O)cc2)cc1 (stereo not drawn),4.444,4.357,4.301,4.495,0.032 ng/mL
CCOC(=O)C1(C(C)=O)C(c2ccc(N(C)C)cc2)N1c1ccc(/N=N/c2cccc(OC)c2)cc1 (stereo not drawn),4.54,4.431,4.364,4.607,0.0247 ng/mL
